Laboratory results reported in ChEMBL document CHEMBL1122902, “Synthesis of the antileukemic agents 5,10-dideazaaminopterin and 5,10-dideaza-5,6,7,8-tetrahydroaminopterin” (J Med Chem, 1985).
pIC50: −log10 of the molar value.

Columns and labels:
Thymidylate synthase = target: T1, Thymidylate synthase (Lactobacillus casei, UniProt P00469); assay: In vitro inhibitory concentration against Lactobacillus casei thymidylate synthetase; set-up: species or system Lacticaseibacillus casei
T1 sequence (P00469 whole entry): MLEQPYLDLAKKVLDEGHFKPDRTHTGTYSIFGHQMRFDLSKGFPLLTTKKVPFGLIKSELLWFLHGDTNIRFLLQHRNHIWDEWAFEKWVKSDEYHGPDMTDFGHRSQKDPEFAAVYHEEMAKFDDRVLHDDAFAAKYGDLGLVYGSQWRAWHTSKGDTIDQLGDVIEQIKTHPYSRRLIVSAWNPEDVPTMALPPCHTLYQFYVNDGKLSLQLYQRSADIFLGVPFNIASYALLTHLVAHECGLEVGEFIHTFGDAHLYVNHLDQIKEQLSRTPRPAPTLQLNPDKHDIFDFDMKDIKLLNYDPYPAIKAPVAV

[1] = target: T2, Folylpolyglutamate synthase, mitochondrial (Mus musculus) (UniProt P48760); assay: Activity (relative Km ) was evaluated in vitro by purified mouse liver folate polyglutamate synthetase (FPGS).
T2 sequence (whole entry): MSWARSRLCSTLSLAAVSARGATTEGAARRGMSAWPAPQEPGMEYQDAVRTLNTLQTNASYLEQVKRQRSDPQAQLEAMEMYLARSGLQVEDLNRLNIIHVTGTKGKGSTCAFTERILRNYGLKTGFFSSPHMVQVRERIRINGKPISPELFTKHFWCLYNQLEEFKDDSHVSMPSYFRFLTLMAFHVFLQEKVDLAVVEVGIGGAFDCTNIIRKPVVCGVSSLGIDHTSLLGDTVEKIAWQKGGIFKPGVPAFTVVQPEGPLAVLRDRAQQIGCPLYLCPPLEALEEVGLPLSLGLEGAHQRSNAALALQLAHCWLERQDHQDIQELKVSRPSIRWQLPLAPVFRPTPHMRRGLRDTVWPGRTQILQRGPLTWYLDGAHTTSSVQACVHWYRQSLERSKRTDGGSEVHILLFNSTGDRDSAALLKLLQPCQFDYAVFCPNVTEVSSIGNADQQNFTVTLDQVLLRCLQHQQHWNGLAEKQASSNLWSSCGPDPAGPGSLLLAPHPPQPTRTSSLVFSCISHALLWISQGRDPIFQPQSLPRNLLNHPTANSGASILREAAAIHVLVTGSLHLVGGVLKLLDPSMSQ
In short: (§1)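 Full saturation curves used duplicate assays at each of six concentrations, usually spanning 0.2–3 apparent Km. Kinetic values were derived by the Cleland method. Each value is expressed as a proportion of the PteGlu value from saturation curves run in the same experiment.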

[2] = target: T2, Folylpolyglutamate synthase, mitochondrial (Mus musculus); assay: Activity (relative Vmax) was evaluated in vitro by purified mouse liver folate polyglutamate synthetase (FPGS).; in short: as §1
[3] = target: T2, Folylpolyglutamate synthase, mitochondrial (Mus musculus); assay: Activity (relative Km) was evaluated in vitro by purified mouse liver folate polyglutamate synthetase (FPGS).
In short: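 Partially purified mouse liver FPGS incubated with each substrate for 1 h at 37 °C. Full saturation curves were run in duplicate at six concentrations, usually 0.2–3 apparent Km, and products were isolated. Kinetic constants came from Cleland analysis. Km is expressed relative to PteGlu, taken from saturation curves run in the same experiment.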

L1210 [4] = assay: (§2) Inhibitory concentration against the growth of L1210 murine leukemia cells in tissue culture.; type: functional, cell-based; details: Mus musculus
Mus musculus [5] = assay: In vivo activity (survivors) at optimal dose of 4mg/kg, by intraperitoneal administration in BDF1 mice against L1210 leukemia cells; […] given as 4/21; type: functional
Mus musculus [6] = assay: (§3) In vivo activity(%ILS) at optimal dose of 4 mg/kg, by intraperitoneal administration in BDF1 mice against L1210 leukemia cells; type: functional; details: L1210, ip
Mus musculus [7] = organism: Mus musculus; assay: as §2; type: functional, cell-based
L1210 [8] = assay: as §2; details: Mus musculus
Mus musculus [9] = assay: In vivo activity (survivors) at optimal dose of 4 mg/kg, by intraperitoneal administration in BDF1 mice against L1210 leukemia cells; […] given as 0/10; type: functional
L1210 [10] = assay: as §3; type: functional; details: Mus musculus, L1210, ip
Mus musculus [11] = assay: In vivo activity (survivors) at optimal dose of 1 mg/kg, by intraperitoneal administration in BDF1 mice against L1210 leukemia cells; […] given as 5/22; type: functional
Mus musculus [12] = assay: In vivo activity(%ILS) at optimal dose of 1 mg/kg, by intraperitoneal administration in BDF1 mice against L1210 leukemia cells; type: functional; details: L1210, ip

Compound | pIC50 (Thymidylate synthase) | Relative Vmax [2] | pIC50 (L1210 [4]) | Relative Km [1] | also measured
Nc1nc2ncc(CCc3ccc(C(=O)N[C@@H](CCC(=O)O)C(=O)O)cc3)cc2c(=O)[nH]1 | 4.11 | – | – | – | –
Nc1nc(=O)c2nc(CNc3ccc(C(=O)N[C@@H](CCC(=O)O)C(=O)O)cc3)cnc2[nH]1 | – | 1 | – | – | Km app [1]: 1 rel
Nc1nc(N)c2cc(CCc3ccc(C(=O)NC(CCC(=O)O)C(=O)O)cc3)cnc2n1 (stereo not given) | 4.04 | 0.35 | 7.77 | – | Relative Km [3]: 0.86; Survivors (Mus musculus [5]): 4; ILS at 4 mg/kg (Mus musculus [6]): 130%
Nc1nc(O)c2c(n1)NCC(CCc1ccc(C(=O)NC(CCC(=O)O)C(=O)O)cc1)C2 (stereo not given) | < 3.00 | 1.24 | – | 0.05 | pIC50 (Mus musculus [7]): 7.23
CN(Cc1cnc2nc(N)nc(N)c2n1)c1ccc(C(=O)N[C@@H](CCC(=O)O)C(=O)O)cc1 [METHOTREXATE] | – | – | – | – | pIC50 (L1210 [8]): 8.00; Survivors (Mus musculus [9]): 0; ILS at 4 mg/kg (L1210 [10]): 85%
Nc1nc(O)c2c(n1)NCC(CNc1ccc(C(=O)N[C@@H](CCC(=O)O)C(=O)O)cc1)N2 (stereo not given in full) | – | 1.31 | – | 0.051 | –
Nc1nc(N)c2c(n1)NCC(CCc1ccc(C(=O)NC(CCC(=O)O)C(=O)O)cc1)C2 (stereo not given) | 3.04 | 1.61 | 8.48 | 0.23 | Survivors (Mus musculus [11]): 5; ILS at 1 mg/kg (Mus musculus [12]): 111%
Nc1nc(O)c2cc(CCc3ccc(C(=O)N[C@@H](CCC(=O)O)C(=O)O)cc3)cnc2n1 | – | 0.9 | – | 0.68 | pIC50 (Mus musculus [7]): < 4.00
Nc1nc(N)c2nc(CNc3ccc(C(=O)N[C@@H](CCC(=O)O)C(=O)O)cc3)cnc2n1 [AMINOPTERIN] | – | 1.5 | 8.68 | 0.21 | –
